# From PubChem BioAssay
# A selection: hits, their analogues and other compounds. The true share with any hit is near 0.7%.
# GSK3beta inhib: human GSK3beta kinase inhibitors, primary screen, biochemical, cell-free homogeneous, HTS; GST-GSK3beta kinase, ADP-Glo luminescence, 60 min; hits give low values; activity score (negative = inhibition), % at 10 µM; hit rate 0.038% among 300,000;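 active = more than half of replicate wells score below -50%, meaning over 50% inhibition versus plate controls; inconclusive = some replicates but at most half score below -50%; inactive = no replicate scores below -50%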;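 note: 0% = median DMSO wells and -100% = median GW8510 positive control wells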
#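 Test system: GST-tagged human GSK3beta kinase, cell-free; evaluation: activity score scaled between in-plate DMSO and GW8510 controls; measured by: ADP-Glo luminescence; incubation: 60 min reaction, RT; benchmarks: DMSO and 20 µM GW8510; reagent: peptide substrate plus 25 µM ATP (final); medium: Tris/MgCl2 kinase buffer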
# GSK3A inh: blockers of GSK3A enzyme activity – biochemical, luminescence, cell-free homogeneous, HTS, primary screen; AID 2650, 2010; hit rate 0.1% among 320,000; Glycogen synthase kinase-3 alpha (Homo sapiens), P49840; GSK-3 alpha kinase, ADP-Glo luminescence, 60 min; inhibition, % at 10 µM;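 active = more than half of replicates show inhibition above 20%; inconclusive = some but at most half of replicates above 20% inhibition; inactive = no replicate shows inhibition above 20%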;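 note: GST-tagged GSK-3 alpha with peptide substrate and 25 µM ATP; 0% = DMSO neutral wells and 100% = GW8510 positive control wells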
# HSV augment: enhancers of HSV replication in host cells, fold increase, host cell viability; HSV replication augmentation in cells; hit rate 0.005% among 220,000; maximum fold increase; in the data active = maximum fold increase above about 1.5; inconclusive = no clear call, values can overlap the other calls; tested in PC3 cells
# Rce1 inhib: yeast Rce1p protease inhibitors, primary screen, biochemical, fluorescence, cell-free homogeneous | yeast membranes, quenched prenylated peptide cleavage fluorescence | hit rate 0.27% among 290,000 | calls only | CAAX prenyl protease 2 (Saccharomyces cerevisiae (strain ATCC 204508 / S288c)), Q03530;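 active = fall in fluorescence gain of 50% or more versus controls, with final raw signal at or below 3038400; inconclusive = same 50% fall but final raw signal above 3038400; inactive = fall in fluorescence gain under 50%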;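 note: plate controls were neutral control wells for no effect and wells lacking membranes for full effect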
# Hep lipid drop: inhibitors of hepatocyte lipid droplet formation, primary screen, imaging, high-throughput imaging, BODIPY stain | AML12 mouse hepatocytes, oleate lipid droplets | inhibition, % at 6.5 µM | hit rate 0.4% among 240,000 | AID 1656, 2009;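 active = lipid droplet intensity inhibited by at least 50%, with more than 500 cells counted; inconclusive = wells with under 300 cells, treated as cytotoxic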
#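 Material: mouse AML12 hepatocyte cell line, fixed after treatment; Timing: compound with oleate, overnight; Technique: high-content imaging of BODIPY-stained droplets and DAPI nuclei; Probe or stimulus: oleate, 100 µM final; Dosing: compound at 6.5 µM only.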
# STK33 inh: inhibitors of purified STK33 kinase, primary screen, biochemical, ADP-Glo luminescence, homogeneous, cell-free; hit rate 0.073% among 320,000; MBP phosphorylation; AID 2661, 2010; inhibition, % at 10 µM;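 active = inhibition at or above 25%, using the most active replicate where run in duplicate; inactive = inhibition below 25%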
# Target sequence (Q9BYT3 whole entry, looked up): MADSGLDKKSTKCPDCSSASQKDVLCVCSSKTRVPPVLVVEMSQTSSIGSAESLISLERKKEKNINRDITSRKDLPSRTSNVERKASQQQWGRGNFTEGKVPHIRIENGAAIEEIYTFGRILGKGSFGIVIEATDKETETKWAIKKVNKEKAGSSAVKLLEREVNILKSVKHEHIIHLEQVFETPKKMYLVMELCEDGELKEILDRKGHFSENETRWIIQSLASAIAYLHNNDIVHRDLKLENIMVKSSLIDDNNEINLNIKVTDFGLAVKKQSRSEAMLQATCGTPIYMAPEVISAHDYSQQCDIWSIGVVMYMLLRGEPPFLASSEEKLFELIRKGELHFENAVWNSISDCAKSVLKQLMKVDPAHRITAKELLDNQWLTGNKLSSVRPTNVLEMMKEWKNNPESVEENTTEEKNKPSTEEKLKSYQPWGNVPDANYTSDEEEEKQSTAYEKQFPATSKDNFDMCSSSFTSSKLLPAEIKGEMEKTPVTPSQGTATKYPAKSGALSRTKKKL
# Starred values were filed as active, the others as inactive; i = inactive; ? = inconclusive; . = not tested or not shown; + = active, no number.
SMILES,GSK3beta inhib,GSK3A inh,HSV augment,Rce1 inhib,Hep lipid drop,STK33 inh
O=C1c2ccccc2-c2onc3ccc(NCCCn4ccnc4)c1c23,-29.4,62.8*,?,i,-7.0,47.6*
COC(C(=O)N/N=C/c1ccc(OCC(=O)N2CCOCC2)cc1)c1ccccc1 (stereo unspecified),5.8,-0.1,.,i,9.5,-1.2
COc1ccc(C2Nc3ccccc3C(=O)N2Cc2ccccc2)cc1COc1ccccn1 (stereo unspecified),-1.1,-3.8,i,+,.,-0.6
Cc1cccc(/C(N)=N/OC(=O)c2ccc3c(c2)OCO3)c1,-24.8,34.8,i,i,1.8,31.6*
O=S(=O)(c1ccc(Cl)s1)N1CCCc2cccc(O)c21,-1.3,-1.2,i,i,-5.7,-1.8
CCNc1nc(N)nc(-c2cc(Cl)ccc2O)n1,-72.7*,72.3*,i,i,.,74.6*
CC(=O)c1ccc2noc(-c3ccc(F)cc3)c2c1,-6.1,7.2,i,i,-3.8,3.9
COc1ccc(NC(=O)Nc2cccc3c2O[C@H](CN(C)S(C)(=O)=O)[C@@H](C)CN([C@H](C)CO)C3=O)cc1,.,-3.7,.,.,.,-0.7
COc1ccc(-n2nc(C(=O)NCC(=O)O)c3ccccc3c2=O)cc1,-2.3,-2.5,.,i,.,-3.2
CCN(CC)c1ccc(/C=C2\NC(=O)NC2=O)cc1,4.4,1.7,i,i,13.5,-0.7
Nc1nc(N)nc(-c2cc([N+](=O)[O-])ccc2O)n1,.,8.6,.,.,.,4.6
COc1cccc(/C=C/C(=O)OCC(=O)Nc2ccc(Cl)c(S(=O)(=O)N(C)C)c2)c1OC,-1.3,-0.5,i,+,6.2,-1.4
COc1ccc(NC(=O)c2cn3c(nc4ccccc43)c(C#N)c2C)cc1,-0.7,0.9,i,+,-1.0,-1.7
CC1(C)CCC23CC[C@]4(C)C(OC2=O)(C3C1)[C@H]1O[C@H]1C1[C@@]2(C)CC[C@@H](O)C(C)(C)C2CC[C@]14C (stereo partly specified),.,.,i,.,.,.
COc1ccc(Br)cc1C(=O)Nc1cc(C)cc(C)c1,-2.7,-0.7,i,+,.,1.4
CC(OC(=O)c1ccc(C(C)(C)C)cc1)C(=O)NC1CCCCC1C (stereo unspecified),2.1,0.0,.,i,-0.1,-0.4
CC(C)c1cccc(OCC(=O)Nc2ccc(S(=O)(=O)Nc3ccccn3)cc2)c1,-1.8,-2.8,.,+,11.6,-1.0
Cc1cc(O)c(CN(C)C)c2c1C(=O)/C(=C/c1ccco1)O2,-11.8,19.1,.,i,7.2,6.6
C/C(=N\NC(=O)c1ccc(Br)cc1)c1cccc(NC(=O)c2cccnc2)c1,0.5,1.2,i,+,-10.3,0.8
CC(C)CCNc1nc(N)c([N+](=O)[O-])c(NCCO)n1,-67.4*,79.5*,i,i,-20.8,3.1
CCCN(CCC)CCCNc1ccc2nnc(-c3ccc(F)cc3)n2n1,-43.8,56.3*,i,i,16.0,1.6
CC(=O)c1c(C)[nH]c(C(=O)OCc2ccc(Br)cc2)c1C,-0.3,-3.8,i,+,-2.5,3.0
O=C(COc1ccc(Br)cc1)Nc1ccc(CN2CCOCC2)cc1,-0.2,-1.5,.,i,-7.0,-0.2
CC(NC(=O)/C(C#N)=C/c1ccc(Cl)c([N+](=O)[O-])c1)c1ccccc1 (stereo unspecified),0.6,-1.1,i,+,-5.5,-0.9
O=C(Cn1cnc2c(NC(=O)OCc3ccccc3)ncnc21)NCCN1CCOCC1,.,-1.3,.,.,.,0.3
SMILES,GSK3beta inhib,GSK3A inh,HSV augment,Rce1 inhib,Hep lipid drop,STK33 inh
NC(=S)N=Nc1c(O)n(Cc2ccc(F)cc2)c2ccccc12,-2.2,0.9,i,+,8.9,-0.8
CCOc1ccc(NS(=O)(=O)c2ccc(C(=O)N(C)CCc3ccc(OC)c(OC)c3)cc2)cc1,6.7,-1.2,.,i,0.5,-1.3
CCc1c(C)c(C#N)c2nc3ccccc3n2c1NCc1ccccn1,0.4,81.4*,i,i,1.2,3.9
CC(C)N1CCN(S(=O)(=O)c2ccc3ccccc3c2)CC1,2.4,-3.2,.,+,-0.7,0.1
Cc1ccc(NS(=O)(=O)Cc2ccccc2)cc1Cl,1.1,0.3,.,i,2.3,-0.7
COC(=O)C1=CN(CC2CCCO2)C=C(C(=O)OC)C1c1ccsc1 (stereo unspecified),-0.3,-1.8,i,?,.,-1.1
CCc1nc(Nc2ccc(N3CCN(C(C)=O)CC3)cc2)c2oc3ccccc3c2n1,0.3,0.5,i,+,.,1.8
N#Cc1ccccc1CSc1nnc(-c2ccncc2)o1,-52.2*,20.7,.,i,0.3,2.3
Fc1cccc(Cl)c1CSc1nnc(-c2ccncc2)o1,-33.7,57.0*,.,i,10.5,2.3
CN(C)c1ccc(/C=N/NC(=O)CNC(=O)/C=C/c2ccccc2)cc1,-1.1,0.7,.,i,-2.4,0.4
CC1=NN(c2ccccc2)C(=O)/C1=C/c1cccs1,-5.6,-2.3,i,i,0.9,0.6
N#CCCN(C(=O)c1ccc2c(=O)n3c(nc2c1)CCCCC3)c1ccccc1,-1.1,-0.1,.,i,-6.1,-0.8
CCNS(=O)(=O)c1ccc(CCC(=O)NCCC2=CCCCC2)cc1,6.0,-2.8,i,i,0.2,0.2
CCC(C)(C)n1nnnc1C(c1cc2ccc(C)cc2[nH]c1=O)N(Cc1cccnc1)Cc1ccco1 (stereo unspecified),-0.7,-3.4,i,i,61.6*,-1.7
Nc1c(CO)nnn1-c1ccccc1,-20.6,50.4*,i,i,2.6,0.7
NNc1nccc(Nc2ccccc2C(=O)O)n1,-59.6*,68.9*,i,i,-2.5,19.8
O=C(Nc1nc(-c2ccc(Cl)cc2Cl)cs1)c1ccc(OCC2CCCO2)cc1 (stereo unspecified),1.5,-0.7,i,i,77.4*,0.8
CC(=O)NCCNC(=O)c1ccc(CSc2nc3ccccc3s2)cc1,-0.9,1.3,.,i,2.0,-0.1
COc1ccc(-n2nc(C(=O)NCC(=O)NC(C)C)c3ccccc3c2=O)cc1,0.4,-1.3,.,i,.,-1.4
COc1ccc(CNC(=O)COC(=O)CC2CCCC2)cc1,5.3,-3.6,i,i,0.3,-2.8
Nc1nc(NCCCN2CCOCC2)nc(Nc2cccc(F)c2)c1[N+](=O)[O-],-70.6*,56.5*,i,i,1.6,-3.2
O=C1c2c(O)ccc(O)c2C(=O)c2c(NCCNCCO)ccc(NCCNCCO)c21,.,62.0*,.,.,.,66.1*
CCN(CC)c1ccc(/C=C2\C(=O)c3ccc(C(=O)O)cc3C2=O)cc1,.,23.1,?,.,-5.4,60.8*
CCN1C=CC(=C2C(=O)c3ccccc3C2=O)C=C1,-4.9,2.6,i,i,.,28.5*
CC(=O)c1c(C)[nH]c(C(=O)OCc2cccc(C)c2)c1C,1.4,-0.8,.,i,10.3,1.4
O=C(CN(C1CCCCC1)C1CCCCC1)N1CCc2ccccc2C1,-1.4,-1.4,i,+,-3.0,-0.1
